AHR act – AHR activators, primary screen, cell-based, luminescence, luciferase reporter, human; Aryl hydrocarbon receptor (Homo sapiens), P35869; AHR-responsive luciferase reporter cells; activation, % at 5 µM; 320,000 tested, 2.5% active; in the data active = activation above about 47%
ABCB6 inh 2 – ABCB6 transporter inhibitors, primary screen, K562-ABCB6 cells, flow cytometry, MLPCN library; fluorescence ratio to DMSO, % at 10 µM; 360,000 tested, 0.19% active; K562-ABCB6 porphyrin accumulation, 1 h; active compounds read low; ATP-binding cassette sub-family B member 6 (Homo sapiens), Q9NP58;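 active = fluorescence ratio to DMSO below 75%, the collection mean minus 3 SD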;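 note: signal is porphyrin accumulated inside mitochondria; lower ratio means ABCB6 inhibition with less porphyrin fluorescence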
Target sequence (Q9NP58 whole entry, looked up): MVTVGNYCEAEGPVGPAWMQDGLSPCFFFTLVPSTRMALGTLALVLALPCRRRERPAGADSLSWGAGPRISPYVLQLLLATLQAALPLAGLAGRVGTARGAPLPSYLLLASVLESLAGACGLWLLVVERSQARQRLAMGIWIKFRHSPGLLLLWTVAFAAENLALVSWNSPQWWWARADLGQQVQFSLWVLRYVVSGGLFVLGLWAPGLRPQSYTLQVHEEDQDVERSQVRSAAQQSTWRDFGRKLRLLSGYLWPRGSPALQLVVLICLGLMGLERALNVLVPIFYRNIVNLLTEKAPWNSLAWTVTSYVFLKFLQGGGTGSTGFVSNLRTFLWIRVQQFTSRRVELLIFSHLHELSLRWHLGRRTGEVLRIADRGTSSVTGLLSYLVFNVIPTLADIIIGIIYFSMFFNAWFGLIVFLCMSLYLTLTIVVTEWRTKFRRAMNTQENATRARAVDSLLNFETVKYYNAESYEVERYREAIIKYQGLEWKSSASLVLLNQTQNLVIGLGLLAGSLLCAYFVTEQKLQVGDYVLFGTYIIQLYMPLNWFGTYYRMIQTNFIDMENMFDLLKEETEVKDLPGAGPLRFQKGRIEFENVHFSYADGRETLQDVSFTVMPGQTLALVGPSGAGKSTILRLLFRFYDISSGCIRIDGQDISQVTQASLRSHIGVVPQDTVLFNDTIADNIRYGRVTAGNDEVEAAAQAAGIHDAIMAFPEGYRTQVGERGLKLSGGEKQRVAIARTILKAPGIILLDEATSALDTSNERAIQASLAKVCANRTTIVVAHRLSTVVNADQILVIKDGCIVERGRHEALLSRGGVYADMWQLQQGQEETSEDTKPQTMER
FXN GAA850 act – FXN promoter activators, primary screen, cell-based, luciferase luminescence, HEK293 lucGAA850; 360,000 tested, 0.56% active; HEK293 lucGAA850 FXN promoter luciferase reporter, 24 h; percent of 10 µM SAHA response; activation, % at 6 µM;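 active = activation above the average of all compounds screened plus 3 SD, cutoff fixed separately per campaign, cut at about 7.5% in these data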
HIF activator – HIF pathway transcriptional activators, primary screen, cell-based, U2OS HRE-luciferase, luminescence. U2OS HRE-luciferase reporter; normalized: DMSO 0%, desferrioxamine 100%. activation, % at 7.5 µM (by protocol). 300,000 tested, 0.32% active. AID 1910, 2009;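 active = mean activation of at least 10% of the iron chelator positive control signal, with at least half of replicates also reaching 10%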
SR-BI DiI inh – inhibitors of SR-BI mediated HDL lipid uptake, primary screen, ldlA[mSR-BI] cells, fluorescence, single point. Scavenger receptor class B member 1 (Mus musculus), Q61009. ldlA[mSR-BI] CHO cells, DiI-HDL uptake fluorescence, 3 h. inhibition, % at 12.5 µM. 320,000 tested, 0.96% active;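 active = mean replicate inhibition of at least 70% and a set share of replicates each scoring 70 or more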
SR-BI uptake up – activators of SR-BI mediated DiI-HDL uptake, primary screen, ldlA[mSR-BI] CHO cells, DiI fluorescence. activation, % at 12.5 µM. 3 h; 100 = double the neutral-control signal. 320,000 tested, 0.096% active. AID 504775, 2011;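 active = mean replicate activation of at least 60% and every replicate at or above 60%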
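Test system: SR-BI-overexpressing, LDLR-lacking CHO cells; Also added: labelled HDL, 10 µg/mL; Measured by: bottom-read cell fluorescence after medium removal, ex 550/em 595 nm; Timing: 3 h uptake period with compound, 37 °C; Buffer or medium: F12, 0.5% BSA, 25 mM HEPES; Doses: single compound concentration, delivered by pin transfer.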
Of the large screens only hits and unclear results are named; the others gave an inactive call. In the library only some 3.9% were active in any assay of this set; here they are far more common.

C[n+]1c2n(c3ccccc31)N=C(c1ccc(Br)cc1)CS2	AHR act 59.8
CN(C)C=NC(=O)c1cn(-c2ccc(F)cc2)c(=O)c2ccccc12	HIF activator 58
CSCCC(NC(=O)c1ccco1)C(=O)NCC(C)(C)N1CCOCC1 (configuration not stated)	none (no result: HIF activator)
O=C(Nc1cccc(NC(=O)c2ccco2)c1)c1ccc([N+](=O)[O-])cc1	SR-BI DiI inh 81.9
C=CCc1cc(C)cc(C)c1OCCn1cncn1	AHR act 59.5
Cc1cc2oc(=O)cc(-c3ccccc3)c2c(C)c1-c1ccc(CO)cc1	SR-BI DiI inh 75 (no result: AHR act, HIF activator)
COc1cccc(/C=N/Nc2ncnc3c2[nH]c2ccc(C)cc23)c1OC	AHR act 62.1
Cc1ccccc1Cn1ccc(NC(=O)c2cnn3c(C(F)(F)F)cc(-c4ccco4)nc23)n1	AHR act 48
O=c1cc(CSc2nnc(Nc3ccccc3)s2)nc2sccn12	AHR act 57 (no result: HIF activator)
COc1cc(OC)c(OC)cc1CNc1cc(C)ccc1OC	SR-BI DiI inh 72
Cc1cc(=O)oc2cc(OCC(=O)N3CCN(C(=O)C4COc5ccccc5O4)CC3)ccc12 (configuration not stated)	SR-BI DiI inh 88
O=C(O)c1cc2c(cc1NC(=O)c1ccccc1C(F)(F)F)OCCCO2	none
O=C(COc1ccc(F)cc1)N1CCc2ccccc2C1	none
CCCCC(=O)Nc1ccc(NC(=O)CC)cc1OC	HIF activator 18
COc1cccc(-n2c(=O)c3ccccc3n3c(=S)[nH]nc23)c1	none
CC(C)Oc1ccc(C(=O)OCC(=O)c2ccc[nH]2)cc1	none (no result: HIF activator)
N#Cc1nc(-c2ccc(OCc3ccc(Cl)cc3)cc2)oc1N1CCC(C(N)=O)CC1	none (no result: HIF activator)
O=C(Nc1ccc2c(c1)CCC2)c1ccc(Br)o1	none
COc1cccc(CNC(=O)COc2cc3c(c4oc(=O)cc(C)c24)CCC(C)(C)O3)c1	SR-BI DiI inh 77
CC1CCN(CC(=O)n2c3c(c4ccccc42)CCCC3)CC1	AHR act 50
CCCN(CCC)C(=O)CC(c1ccc(F)cc1)c1ccco1 (configuration not stated)	none
O=C(CSc1ccc(-c2ccccn2)nn1)Nc1ccc(F)cc1F	none
CCN(CC)c1ccc(NC(=O)c2ccc3c(c2)c(C)c(C)n3C)cc1	SR-BI DiI inh 90
NC(=S)n1[nH]c(-c2ccc([N+](=O)[O-])cc2)c(N=Nc2ccc(Cl)cc2)c1=O	SR-BI DiI inh 103.8 (no result: AHR act, HIF activator)
O=C(CN1CCN(c2ncccn2)CC1)N(Cc1ccccc1)c1ccc(F)cc1	none
COC(=O)c1ccc(NC(=O)c2cc(-c3ccccn3)nc3ccccc23)cc1	none
CC(C)(C)OC(=O)NCCCC[C@H](NC(=O)c1[nH]cnc1C(=O)Nc1ccc(CNC(=O)OC(C)(C)C)cc1)C(=O)OC(C)(C)C	none (no result: ABCB6 inh 2, FXN GAA850 act, HIF activator, SR-BI DiI inh, SR-BI uptake up)
O=C(C1CCC1)N1CCN(c2cccc(C(F)(F)F)c2)CC1	none
CC(=O)Nc1sc(C)c(C)c1C(=O)OCC(=O)NCc1ccc(Cl)cc1	none (no result: HIF activator)
CCOc1ccccc1/C=N/NC(=O)c1cccc(S(=O)(=O)N2CCOCC2)c1	SR-BI DiI inh 82
O=C(CC1C[C@H](C(=O)N2CCOCC2)[C@@]2(CCC3CCCC3)c3[nH]c4ccccc4c3CCN2C1=O)NCc1cccc(C(F)(F)F)c1 (some centres not stated)	SR-BI uptake up 107.4 (no result: AHR act, HIF activator)
COc1c(F)c(F)c(C(=O)Nc2ccc(NC(=O)c3ccco3)cc2)c(F)c1F	SR-BI DiI inh 73.6
O=C(Nc1ccccc1)N1CCCC(c2nc(-c3cccs3)no2)C1 (configuration not stated)	AHR act 70.1
COC(=O)c1ccc(CNC(=O)Cn2nnnc2CN(C)C(C)C)cc1	AHR act 56
Cc1ccc2nc(-c3cccnc3)c(Nc3ccccc3C)n2c1	none
Cc1c(C(=O)Nc2ccc3c(c2)OCO3)oc2ccccc12	AHR act 76.2
COCCCNc1ncnc2sc3c(c12)CCC(C)C3 (configuration not stated)	none
COc1cc(C(=O)N=c2sc3c(C)ccc(OC)c3n2C)cc(OC)c1OC	SR-BI DiI inh 78
CN1N=C(c2ccc(F)c(F)c2)CSC1=NCc1ccccc1	none
COc1ccccc1-c1cc(C(F)(F)F)nc(S(=O)(=O)CCCC(=O)N2CCCCC2C)n1 (configuration not stated)	HIF activator 11.0
O=[N+]([O-])c1cccc(/C(=N/N=C/c2ccccc2Br)C23CN4CN(CN(C4)C2)C3)c1	AHR act 67
COc1cc(-c2ccc3oc(-c4ccsc4)cc(=O)c3c2)cc(OC)c1OC	SR-BI DiI inh 73 (no result: HIF activator)
CCOC(=O)c1csc(NC(=O)c2ccc(OC)c(OC)c2)n1	SR-BI DiI inh 77
CC(=O)Nc1ccc(S(=O)(=O)NCCC(=O)OCc2ccc([N+](=O)[O-])cc2)cc1	none
O=C1CC(c2ccc(S(=O)(=O)NCc3ccncc3)cc2)CN1 (configuration not stated)	AHR act 78
Cc1[nH]n(-c2ccc(Br)cc2)c(=O)c1/C=N/NC(=O)c1ccccc1	SR-BI DiI inh 136.4 (no result: AHR act)
CC(C)CCn1cnc2c([nH]c3cccc(Cl)c32)c1=O	AHR act 59.9
O=C(CN1CCN(CC(=O)Nc2ccc(-c3ccccc3)cc2)CC1)Nc1ccc(F)cc1	none (no result: SR-BI DiI inh, SR-BI uptake up)
Cc1nn(Cc2ccccc2)c(C)c1C(=O)NCCN1C(=O)S/C(=C\c2ccccc2)C1=O	none
COc1ccc(-c2nn(-c3ccccc3)cc2/C=N/NS(=O)(=O)c2ccccc2)cc1	AHR act 50
COc1cccc(-n2c(SCC(N)=O)nc3c([nH]c4ccccc43)c2=O)c1	AHR act 74.6 (no result: SR-BI uptake up)
Cc1nc2c(ccc3nc(NC(=O)c4ccc5c(c4)OCCO5)sc32)s1	SR-BI DiI inh 74.9
COc1ccc(/C=N/c2c(-c3ccc(OC)cc3)nc3n2CCS3)cc1	none
O=C(C1=NN[C@@H]2C(=O)N(c3cccc(C(F)(F)F)c3)C(=O)[C@H]12)C(c1ccccc1)c1ccccc1	HIF activator 57.4
COc1cccc(-c2nnc(SCC(=O)N3CCOCC3)o2)c1	none (no result: HIF activator)
COc1ccc(OC)c(NC(=O)c2cc(-c3cc(C)ccc3O)n[nH]2)c1	SR-BI DiI inh 76.1 (no result: AHR act)
COC(=O)c1oc2ccccc2c1NC(=O)CN1CCCC1	AHR act 54.0
COc1ccc(CNC(=O)CS(=O)Cc2nc(-c3ccccc3C)oc2C)cc1 (configuration not stated)	none
Cc1ccc2c(c1)C(=O)C(=O)N2Cc1ccc(Br)cc1	none (no result: HIF activator)
COc1ccccc1Oc1ccccc1C(=O)O	none
